# The list is not random: actives were taken first. Their share in the collection is about 2.5%.
# CHO parental Ca = signal in parental CHO cells, OX1R antagonist counter-screen | parental CHO-K1, ATP-induced calcium, Fluo-8 fluorescence | inhibition, % at 5.6 µM | 330,000 compounds, 0.63% hits | AID 463079;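 active = inhibition above that plate's mean sample inhibition plus 3 SD, cut at about 26% in these data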;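 also: 0% = ATP-challenged DMSO wells and 100% = DMSO wells without ATP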
#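 Material – parental CHO cells · Reagent – ATP stimulus · Compound – single nominal dose of 5.6 µM per compound · Detection – Fluo-8 fluorescence · Read-out basis – percent inhibition of calcium signal · Controls – ATP-challenged DMSO wells low, unchallenged DMSO wells high · Repeats – no replicates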
# TRPN1 ag = activates the zebrafish TRPN1 channel | AID 1424 | HEK293 zebrafish TRPN1-YFP, Fluo-8 calcium fluorescence; 100% = response to 87 µM carbachol | 220,000 compounds, 0.18% hits | activation, % at 3 µM;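 active = activation above its plate's cutoff, the mean activation of test wells on that plate plus 3 SD, cut at about 19% in these data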;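 also: 0% = DMSO alone and 100% = 87 µM carbachol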
#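 Control set: carbachol 87 µM as high control, DMSO as low control; system: HEK293 stable line with zebrafish TRPN1-YFP; read-out: % activation versus carbachol response; detection: intracellular calcium fluorescence with Fluo-8; doses: single test compound dose, 3 µM nominal, 0.3% DMSO; schedule: dye 1 h 37 °C plus 30 min RT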
# OX1R antag-1 = blocks the human orexin 1 receptor; OX1R-expressing cells, FRET antagonist read-out; 330,000 compounds, 1.8% hits; O43613; inhibition, % at 6.6 µM; in the data active = inhibition mostly above about 38%, no sharp cut-off; inactive = mostly below about 40%;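 also: 0% = agonist challenge alone and 100% = reference antagonist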
# TRPML3 ag = activates the human TRPML3 channel | Q8TDD5 | HEK293 TRPML3-YFP, Fluo-8 calcium fluorescence; 100% = the carbachol control signal | activation, % at 3 µM | 220,000 compounds, 0.29% hits;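 active = activation above its plate's cutoff, the mean activation of the plate's test wells plus 3 SD, cut at about 12% in these data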;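 also: 0% = DMSO only wells and 100% = carbachol wells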
# Target sequence (Q8TDD5 whole entry, looked up): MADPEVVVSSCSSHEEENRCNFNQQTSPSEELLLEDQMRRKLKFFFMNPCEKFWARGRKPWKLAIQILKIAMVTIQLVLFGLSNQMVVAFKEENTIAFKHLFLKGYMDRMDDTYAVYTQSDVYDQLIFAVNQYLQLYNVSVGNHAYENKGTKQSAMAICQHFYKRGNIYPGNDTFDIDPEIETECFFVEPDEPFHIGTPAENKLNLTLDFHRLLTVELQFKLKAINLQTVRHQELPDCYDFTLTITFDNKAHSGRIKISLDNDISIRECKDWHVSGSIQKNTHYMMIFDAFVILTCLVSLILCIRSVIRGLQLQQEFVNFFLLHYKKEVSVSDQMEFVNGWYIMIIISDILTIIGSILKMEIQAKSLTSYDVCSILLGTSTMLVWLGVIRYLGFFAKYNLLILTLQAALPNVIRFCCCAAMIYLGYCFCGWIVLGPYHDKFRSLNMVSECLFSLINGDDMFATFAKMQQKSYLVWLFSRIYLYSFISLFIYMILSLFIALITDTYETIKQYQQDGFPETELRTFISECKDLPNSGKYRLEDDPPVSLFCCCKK
#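 Test system: TRPML3-YFP stable HEK293 cells. Doses: single point at 3 µM. Incubation: dye loading 1 h 37 °C then 30 min ambient, 125 s read. Signal: Fluo-8 calcium dye fluorescence, ex 470-495, em 515-575 nm. Measure: percent activation from peak-to-basal fluorescence ratio, scaled between DMSO and carbachol.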
# OX1R antag-2 = blocks the human orexin 1 receptor; CHO/OX1R cells, Fluo-8 calcium fluorescence, orexin A; inhibition, % at 5 µM; AID 434989; 330,000 compounds, 0.43% hits; O43613;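 active = inhibition above its plate's threshold, mean inhibition of all tested compounds on the plate plus 3 SD, cut at about 37% in these data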;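 also: 0% = orexin A challenge wells and 100% = SB-334867-A antagonist wells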
# * marks the source's active call; other numbers are inactive results; / = no result given.
SMILES,CHO parental Ca,TRPN1 ag,OX1R antag-1,TRPML3 ag,OX1R antag-2
CSc1nsc(N/N=C/c2ccccc2)c1C#N,7,1,12,1,-10
C(=N\NC1=Nc2cccc3cccc1c23)/c1cccnc1,-10,0,72*,1,11
CCc1ccc[n+](-c2nc3ccccc3nc2C(=C=[N-])C#N)c1,12,3,35,1,-2
Cc1cc(C(=O)CSc2nc3ccccc3[nH]2)c(C)n1C,-12,2,21,1,-30
O=C(CSc1ccc2ccccc2n1)N1CCC(c2noc3ccc(F)cc23)CC1,-10,0,55*,0,3
CC(C)(C)c1ccc(NC(=O)CN2C(=O)NC(C)(C3CC3)C2=O)cc1 (centres undefined),-8,/,1,/,-22
CC(=O)c1cccc(NC(=O)Nc2nc(C)cc(C)n2)c1,-1,/,59*,/,0
COc1ccc(N2CCN(C(=O)c3ccc(NS(=O)(=O)c4ccc(F)c(F)c4)cc3)CC2)cc1,40*,-1,15,0,14
CC(C)C(=O)Nc1ncc(Cc2ccccc2Cl)s1,9,-2,7,-1,-23
CC1CN(C(=S)NC(=O)c2ccc([N+](=O)[O-])cc2)CC(C)O1 (centres undefined),-6,-1,120*,0,-11
COc1cc(C2C(C#N)=C(N)OC3=C2C(=O)CC(C)(C)C3)cc2c1OCO2 (centres undefined),-9,/,-1,/,-15
C/C(=N\OCC(=O)Nc1ccc(F)c(F)c1F)c1cc2ccccc2o1,-15,-1,65*,-1,-1
COc1ccc(-c2cc(-c3c(O)c(OC)c4occc4c3OC)[nH]n2)cc1,-17,-1,19,-1,-22
CCC(COC)Oc1cc(NCc2ccccc2)c2ncn(C(C)C)c2c1 (centres undefined),-3,/,35*,/,13
CSc1nc(N)nc(SCC(=O)c2ccc(C)cc2)c1C#N,-7,1,69*,0,6
O=[N+]([O-])c1ccc2ncnc(N3CCN(Cc4ccc5c(c4)OCO5)CC3)c2c1,-4,/,56*,/,-20
O=C(O)CCCC(=O)N1CC(=O)Nc2ccccc21,8,1,18,1,-21
CN(C)S(=O)(=O)c1ccc(C(=O)OC2CCOC2=O)cc1 (centres undefined),-12,/,8,/,-49
Cc1ccc(S(=O)(=O)/N=C2\C(=O)c3ccccc3C([O-])=C2n2cc[n+](CCC(C)C)c2)cc1,-9,-1,44*,-1,-15
O=C1c2cccnc2-c2ncccc21,-2,1,54*,1,-9
COc1cccc(NC(=O)CSc2nc3ccccc3n2C)c1,-18,-2,57*,0,-19
COc1ccc2oc(C(=O)c3ccccc3)c(N)c2c1,-11,0,64*,0,26
CN1CC(C(=O)Nc2ccc(F)c(Cl)c2)CC1=O (centres undefined),-2,/,1,/,-14
CC1CCN(C(=O)c2ccccc2NS(=O)(=O)c2ccccc2)CC1,-12,/,50*,/,-21
Cc1c(Cl)c([N+](=O)[O-])nn1CCCC(=O)Nc1cccc(Cl)c1Cl,-18,1,64,-1,5
SMILES,CHO parental Ca,TRPN1 ag,OX1R antag-1,TRPML3 ag,OX1R antag-2
Cc1nnc(N/N=C/c2ccc(-c3ccccc3F)o2)n1N,-7,-1,57*,1,-9
COCCCN1C(=O)c2ccc(C(=O)O)cc2C1=O,-3,-1,16,1,0
COc1ccccc1CNC(=O)CSc1nc(-c2ccccc2)cn1N,-3,0,73*,-1,10
O=C(CN1C(=O)c2ccc([N+](=O)[O-])cc2C1=O)NC1CCCCCC1,-9,/,65*,/,-11
COc1cc(-c2nc3ccccn3c2NCc2ccccc2)ccc1SC1CCCCC1,62*,/,23,/,-10
O=C1c2cccc3c([N+](=O)[O-])ccc(c23)C(=O)N1c1ccc(Cl)cn1,35*,0,51*,1,45
Cc1nnc(C)n1N1C(=O)c2cccc3cccc(c23)C1=O,-4,0,19,0,-7
COc1cc(NS(=O)(=O)c2cc3[nH]c(=O)c(=O)[nH]c3cc2C)cc(OC)c1OC,-3,/,12,/,20
Nc1c(Cl)ncnc1N/N=C/c1ccccn1,-6,2,92*,1,1
O=C(OCCOc1cccc(Cl)c1)C1CCN(S(=O)(=O)c2ccccc2)CC1,13,/,21,/,-21
C=CCN1C(=NC(=O)COc2ccc(Cl)cc2)SC2CS(=O)(=O)CC21 (centres undefined),-6,/,9,/,-10
O=C(/C=C/c1ccc([N+](=O)[O-])cc1)OCC(=O)N1CCCC1,-17,/,45*,/,-14
Cc1ccc(S(=O)(=O)Nc2nc(-c3ccccc3)cs2)cc1,18,/,8,/,-8
NS(=O)(=O)c1ccc(O)c(N2C(=O)c3cccc4c(C(=O)c5ccccc5)ccc(c34)C2=O)c1,/,1,/,1,/
O=[n+]1c2c(n([O-])c3cc(F)c(N4CCCC4)cc31)CCCC2,5,8,52*,4,0
CNc1nc(N)c([N+](=O)[O-])c(Nc2ccccc2OC)n1,-48,/,44*,/,-56
O=S(=O)(O)c1nc2ccccc2n1Cc1cccc2ccccc12,2,0,5,0,-11
Cc1cc(C(=O)CSc2nc3ccccc3[nH]2)c(C)n1Cc1ccco1,49*,6,77*,3,25
O=S(=O)(Cc1cc(Cl)nc(-c2ccncc2)n1)c1ccccc1,-32,0,21,6,-24
O=C(CN1C(=O)/C(=C/c2ccccc2)Sc2ccccc21)NCCCN1CCOCC1,-18,/,9,/,-1
COc1ccc(NC(=O)CCOc2ccccc2C)cc1S(=O)(=O)N1CCCCC1,-4,/,21,/,-16
COc1ccc(C(=O)OCC(=O)NCCN2C(=O)CSC2=O)cc1[N+](=O)[O-],-14,/,19,/,-17
Cc1ccc(N(CC(O)Cn2c3ccccc3c3ccccc32)S(C)(=O)=O)cc1 (centres undefined),0,0,31,1,21
O=S(=O)(c1ccc(C2CCCCC2)cc1)N1CCCC1,52*,0,12,1,-8
CN(C)CCN1C(=O)C(O)=C(C(=O)c2cc3ccccc3o2)C1c1ccccn1 (centres undefined),8,1,49*,0,-7
Cc1ccc(C)c(NC(=O)c2cc(C)nc3ccccc23)c1,67*,/,17,/,-16
Cc1cccn2c(=O)c3cc(C(=O)NC4CCCC4)c(=N)n(CC4CCCO4)c3nc12 (centres undefined),-18,/,55*,/,-26

# High-throughput results deposited in PubChem by The Scripps Research Institute Molecular Screening Center.
